Source: ChEMBL document CHEMBL1141538, “Carboxylic acid bioisosteres acylsulfonamides, acylsulfamides, and sulfonylureas as novel antagonists of the CXCR2 receptor” (Bioorg Med Chem Lett, 2008)

Key:
[1] = target: T1, C-X-C chemokine receptor type 2 (Homo sapiens, UniProt P25025); experiment: Displacement of europium labeled-human IL8 from human cloned CXCR2 expressed in Sf9 membrane with Galphai3-beta-1-gamma-2 by DELFIA binding assay
T1 sequence (P25025 whole entry): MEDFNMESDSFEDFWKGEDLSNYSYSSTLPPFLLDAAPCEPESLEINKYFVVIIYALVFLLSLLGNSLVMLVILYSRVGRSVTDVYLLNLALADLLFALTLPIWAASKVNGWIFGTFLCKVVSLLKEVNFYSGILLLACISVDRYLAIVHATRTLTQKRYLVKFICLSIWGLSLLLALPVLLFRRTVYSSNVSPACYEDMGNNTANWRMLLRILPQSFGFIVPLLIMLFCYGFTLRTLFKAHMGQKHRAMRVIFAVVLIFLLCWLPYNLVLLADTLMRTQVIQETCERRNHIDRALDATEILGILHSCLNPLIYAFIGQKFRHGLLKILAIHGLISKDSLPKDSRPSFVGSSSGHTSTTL
How it was run: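 Lysates (40 µg/mL) incubated in triplicate with 2 nM Eu-IL-8 and compound, 90 min at room temperature. Filtered and washed, enhancement solution added, time-resolved fluorescence read at 340/612 nm with 400 µs delay. Background defined with 200 nM unlabeled human IL-8. IC50 by four-parameter logistic fit.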

[2] = target: T1, C-X-C chemokine receptor type 2; experiment: Antagonist activity at human cloned CXCR2 by calcium flux FLIPR assay; type: functional
How it was run: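 Chem-1 cells carrying cloned human CXCR2 coupled to Gi/o, seeded at 5 × 10⁵ cells/mL and left to adhere overnight in DMEM without G-418. Loaded with half-strength Calcium 3 dye in HBSS/20 mM Hepes pH 7.4/2.5 mM probenecid, with compound in triplicate, 30 min at 37 °C then 30 min at room temperature. Stimulated with human IL-8 (4 nM solution added). Fluorescence 485/525 read every 2 s. IC50 from a four-parameter logistic fit.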

Cytochrome P450 1A2 = target: T2, Cytochrome P450 1A2 (Homo sapiens, UniProt P05177); experiment: Inhibition of CYP1A2; type: ADME
T2 sequence (P05177 whole entry): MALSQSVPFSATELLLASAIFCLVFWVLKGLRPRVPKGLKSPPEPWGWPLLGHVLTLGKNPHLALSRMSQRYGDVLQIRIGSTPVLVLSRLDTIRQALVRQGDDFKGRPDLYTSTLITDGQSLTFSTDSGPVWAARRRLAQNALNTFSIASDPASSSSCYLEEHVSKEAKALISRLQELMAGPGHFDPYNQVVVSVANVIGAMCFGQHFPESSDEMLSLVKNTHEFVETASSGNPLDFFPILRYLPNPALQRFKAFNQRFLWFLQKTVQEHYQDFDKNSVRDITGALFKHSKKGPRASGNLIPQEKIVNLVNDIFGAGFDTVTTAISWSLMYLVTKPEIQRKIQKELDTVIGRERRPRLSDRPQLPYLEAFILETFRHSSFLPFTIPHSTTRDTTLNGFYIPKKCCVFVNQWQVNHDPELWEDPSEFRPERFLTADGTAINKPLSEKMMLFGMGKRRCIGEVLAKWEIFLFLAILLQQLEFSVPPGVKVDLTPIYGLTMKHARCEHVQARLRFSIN

[3] = Oral bioavailability in rat; type: ADME, organism-based; details: in vivo
[4] = Half life in iv dosed rat; type: ADME, organism-based; details: in vivo
Cytochrome P450 2C9 = Cytochrome P450 2C9 (Homo sapiens, UniProt P11712); experiment: Inhibition of CYP2C9; type: ADME
Chain of Cytochrome P450 2C9 (P11712 whole entry): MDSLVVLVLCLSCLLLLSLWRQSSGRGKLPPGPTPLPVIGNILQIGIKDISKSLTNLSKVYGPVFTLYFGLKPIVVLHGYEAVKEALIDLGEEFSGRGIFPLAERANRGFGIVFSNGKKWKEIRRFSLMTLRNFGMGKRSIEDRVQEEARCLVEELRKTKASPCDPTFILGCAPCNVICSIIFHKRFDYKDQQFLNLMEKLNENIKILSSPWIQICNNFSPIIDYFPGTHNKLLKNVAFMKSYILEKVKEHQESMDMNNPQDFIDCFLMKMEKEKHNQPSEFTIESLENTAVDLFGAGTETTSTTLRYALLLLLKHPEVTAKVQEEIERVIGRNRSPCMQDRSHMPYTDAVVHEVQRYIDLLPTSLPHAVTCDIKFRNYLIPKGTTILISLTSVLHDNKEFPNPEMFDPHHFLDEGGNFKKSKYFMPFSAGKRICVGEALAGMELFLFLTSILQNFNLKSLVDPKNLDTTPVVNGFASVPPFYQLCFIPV

[5] = Clearance in iv dosed rat; type: ADME, organism-based; details: in vivo
Rattus norvegicus [6] = experiment: Reduction of hyperoxia-induced neutrophil accumulation in newborn rat at 10 mg/kg, ip after 7 days; type: functional; parameters: scale not given: the % may be the effect or the level left; details: route intraperitoneal
Cytochrome P450 3A4 = Cytochrome P450 3A4 (Homo sapiens, UniProt P08684); experiment: Inhibition of CYP3A4; type: ADME
Chain of Cytochrome P450 3A4 (P08684 whole entry): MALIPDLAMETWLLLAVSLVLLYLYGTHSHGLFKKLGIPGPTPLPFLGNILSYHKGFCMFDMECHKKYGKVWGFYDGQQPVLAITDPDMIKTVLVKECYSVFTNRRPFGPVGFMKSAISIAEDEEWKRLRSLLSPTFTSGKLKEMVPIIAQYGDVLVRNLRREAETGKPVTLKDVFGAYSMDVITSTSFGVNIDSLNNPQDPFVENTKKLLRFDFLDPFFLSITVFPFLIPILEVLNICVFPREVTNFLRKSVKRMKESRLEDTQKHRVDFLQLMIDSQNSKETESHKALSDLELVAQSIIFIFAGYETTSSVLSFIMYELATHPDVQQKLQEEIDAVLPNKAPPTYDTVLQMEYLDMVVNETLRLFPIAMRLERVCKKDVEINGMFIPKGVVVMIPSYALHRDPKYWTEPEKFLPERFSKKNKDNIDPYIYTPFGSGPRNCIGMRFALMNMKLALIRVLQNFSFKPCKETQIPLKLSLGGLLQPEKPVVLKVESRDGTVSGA

Cytochrome P450 2C19 = Cytochrome P450 2C19 (Homo sapiens, UniProt P33261); experiment: Inhibition of CYP2C19; type: ADME
Chain of Cytochrome P450 2C19 (P33261 whole entry): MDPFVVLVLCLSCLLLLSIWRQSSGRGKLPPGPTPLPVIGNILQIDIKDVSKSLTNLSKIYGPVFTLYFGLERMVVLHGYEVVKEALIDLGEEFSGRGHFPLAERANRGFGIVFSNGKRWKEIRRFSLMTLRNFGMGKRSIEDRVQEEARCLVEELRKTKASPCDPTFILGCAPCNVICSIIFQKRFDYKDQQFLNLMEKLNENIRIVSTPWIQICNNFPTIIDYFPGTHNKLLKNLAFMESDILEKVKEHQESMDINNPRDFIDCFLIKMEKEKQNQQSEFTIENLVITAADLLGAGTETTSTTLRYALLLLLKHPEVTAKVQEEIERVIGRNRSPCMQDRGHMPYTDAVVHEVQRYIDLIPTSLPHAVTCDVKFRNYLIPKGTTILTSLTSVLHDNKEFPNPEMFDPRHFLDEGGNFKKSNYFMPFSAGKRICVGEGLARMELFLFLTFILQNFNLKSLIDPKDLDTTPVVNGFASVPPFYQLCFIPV

Cytochrome P450 2D6 = Cytochrome P450 2D6 (Homo sapiens, UniProt P10635); experiment: Inhibition of CYP2D6; type: ADME
Chain of Cytochrome P450 2D6 (P10635 whole entry): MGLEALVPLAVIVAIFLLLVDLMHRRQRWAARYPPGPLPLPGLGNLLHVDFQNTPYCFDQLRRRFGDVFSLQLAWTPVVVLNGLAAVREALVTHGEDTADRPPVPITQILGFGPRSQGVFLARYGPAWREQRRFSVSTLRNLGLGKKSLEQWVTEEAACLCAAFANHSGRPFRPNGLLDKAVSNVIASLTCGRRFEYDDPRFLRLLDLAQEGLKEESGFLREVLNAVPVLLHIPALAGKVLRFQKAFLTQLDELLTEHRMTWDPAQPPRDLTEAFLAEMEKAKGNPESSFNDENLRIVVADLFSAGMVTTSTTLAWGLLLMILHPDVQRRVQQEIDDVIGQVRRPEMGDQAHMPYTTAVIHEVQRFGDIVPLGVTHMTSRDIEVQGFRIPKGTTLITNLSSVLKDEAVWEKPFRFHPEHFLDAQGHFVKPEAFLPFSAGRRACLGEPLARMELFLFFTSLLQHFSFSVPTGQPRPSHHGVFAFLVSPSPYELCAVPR

Rattus norvegicus [7] = experiment: Reduction of hyperoxia-induced neutrophil accumulation in newborn rat at 10 mg/kg, ip after 7 days; parameters: scale not given: the % may be the effect or the level left; details: route intraperitoneal
[8] = Plasma protein binding in rat; type: ADME, cell-free; details: read-out: PPB
[9] = Stability in human liver microsomes after 10 mins; type: ADME, Microsome; details: read-out: Stability
[10] = Stability in rat liver microsomes after 10 mins; type: ADME, Microsome; details: read-out: Stability

| IC50 [1] | SMILES | other results |
| --- | --- | --- |
| 150 nM | N#Cc1ccc2[nH]c(-c3ccc(F)cc3)c(CCCC(=O)NS(=O)(=O)N3CCOCC3)c2c1 | – |
| 57 nM | COc1cc2[nH]c(-c3ccc(F)cc3)c(CCCC(=O)NS(=O)(=O)N(C)C)c2cc1C#N | – |
| 24 nM | Cc1cc2[nH]c(-c3ccc(F)cc3)c(CCCC(=O)NS(=O)(=O)N(C)C)c2cc1C#N | – |
| 640 nM | CS(=O)(=O)NC(=O)NCCc1c(-c2ccc(F)cc2)[nH]c2ccc(C#N)cc12 | – |
| 120 nM | O=C(NCCc1c(-c2ccc(F)cc2)[nH]c2ccc(Br)cc12)NS(=O)(=O)c1ccccc1 | IC50 [2]: 4 nM |
| 520 nM | N#Cc1ccc2[nH]c(-c3ccc(F)cc3)c(CCNC(=O)NS(=O)(=O)c3ccc(F)cc3)c2c1 | – |
| 140 nM | N#Cc1ccc2[nH]c(-c3ccc(F)cc3)c(CCNC(=O)NS(=O)(=O)c3ccccc3)c2c1 | – |
| 220 nM | CC(C)S(=O)(=O)NC(=O)CCCc1c(-c2ccc(F)cc2)[nH]c2ccc(C#N)cc12 | – |
| 170 nM | CS(=O)(=O)NC(=O)CCCc1c(-c2ccc(F)cc2)[nH]c2ccc(Br)cc12 | – |
| 64 nM | CCS(=O)(=O)NC(=O)CCCc1c(-c2ccc(F)cc2)[nH]c2ccc(C#N)cc12 | – |
| 260 nM | N#Cc1ccc2[nH]c(-c3ccc(F)cc3)c(CCCC(=O)NS(=O)(=O)c3ccccc3)c2c1 | – |
| 87 nM | N#Cc1ccc2[nH]c(-c3ccc(F)cc3)c(CCCC(=O)NS(=O)(=O)C(F)(F)F)c2c1 | IC50 [2]: 70 nM |
| 120 nM | CNS(=O)(=O)NC(=O)CCCc1c(-c2ccc(F)cc2)[nH]c2ccc(C#N)cc12 | IC50 [2]: 14 nM |
| 66 nM | N#Cc1ccc2[nH]c(-c3ccc(F)cc3)c(CCCC(=O)NS(N)(=O)=O)c2c1 | – |
| 1100 nM | CCCCNS(=O)(=O)NC(=O)CCCc1c(-c2ccc(F)cc2)[nH]c2ccc(C#N)cc12 | – |
| > 2000 nM | CN(C(=O)CCCc1c(-c2ccc(F)cc2)[nH]c2ccc(C#N)cc12)S(C)(=O)=O | – |
| 1300 nM | CCCS(=O)(=O)NC(=O)CCCc1c(-c2ccc(F)cc2)[nH]c2ccc(C#N)cc12 | – |
| 260 nM | COCCNS(=O)(=O)NC(=O)CCCc1c(-c2ccc(F)cc2)[nH]c2ccc(C#N)cc12 | – |
| 19 nM | Cc1cc2[nH]c(-c3ccc(F)cc3)c(CCCC(=O)NS(C)(=O)=O)c2cc1C#N | – |
| 50 nM | CN(C)S(=O)(=O)NC(=O)CCCc1c(-c2ccc(F)cc2)[nH]c2ccc(C#N)cc12 | IC50 (Cytochrome P450 1A2): > 5000 nM; bioavailability [3]: 107%; half-life [4]: 2.7 h; IC50 (Cytochrome P450 2C9): 1320 nM; clearance [5]: 3.8 mL/min/kg; Activity (Rattus norvegicus [6]): 50%; IC50 (Cytochrome P450 3A4): > 5000 nM; IC50 (Cytochrome P450 2C19): > 5000 nM; IC50 (Cytochrome P450 2D6): > 5000 nM; Activity (Rattus norvegicus [7]): 50%; IC50 [2]: 5 nM; fraction unbound [8]: < 0.01; remaining at 10 min [9]: 76.8%; remaining at 10 min [10]: 100% |
| 1100 nM | CCN(CC)S(=O)(=O)NC(=O)CCCc1c(-c2ccc(F)cc2)[nH]c2ccc(C#N)cc12 | – |
| 1400 nM | N#Cc1ccc2[nH]c(-c3ccc(F)cc3)c(CCCC(=O)NS(=O)(=O)Cc3ccccc3)c2c1 | – |
| 160 nM | COc1cc2[nH]c(-c3ccc(F)cc3)c(CCCC(=O)NS(C)(=O)=O)c2cc1C#N | – |
| 880 nM | N#Cc1ccc2[nH]c(-c3ccc(F)cc3)c(CCCC(=O)NS(=O)(=O)Nc3ccccc3)c2c1 | – |
| 250 nM | CS(=O)(=O)NC(=O)NCCc1c(-c2ccc(F)cc2)[nH]c2ccc(Br)cc12 | IC50 [2]: 90 nM |
| 400 nM | N#Cc1ccc2[nH]c(-c3ccc(F)cc3)c(CCNC(=O)NS(=O)(=O)c3ccccc3Cl)c2c1 | – |
| 72 nM | CS(=O)(=O)NC(=O)CCCc1c(-c2ccc(F)cc2)[nH]c2ccc(C#N)cc12 | IC50 [2]: 32 nM |
